Results gathered from unrelated publications.
Target: STE20-like serine/threonine-protein kinase (SLK, Homo sapiens, UniProt Q9H2G2)

SMILES | observed | method | concentration | remaining binding [%]
COc1cnc(Nc2cccc(S(N)(=O)=O)c2)nc1N1CCN(c2ccccc2)CC1 | binding | competition with immobilised ligand | 1 µM | 99
Cc1cnn2ncc(-c3ccnc(N(C)C)n3)c2c1 | binding |  | 1 µM | 100
O=C(NS(=O)(=O)c1ccc(NCC2CCOCC2)c([N+](=O)[O-])c1)c1ccc(N2CCN(Cc3ccc(C(F)(F)F)cc3-c3ccc(Cl)cc3)CC2)cc1Oc1cnc2[nH]ccc2c1 | cell-free assay | competition with immobilised ligand | 1 µM | 100
O=C(c1ccc(Nc2ncc(Cl)c(-c3cc4ccccc4s3)n2)cc1)N1CCC(N2CCCC2)CC1 | binding | competition with immobilised ligand | 1 µM | 1.7
CN(c1nccc(-c2cnn3ncccc23)n1)C1CC1 | binding |  | 1 µM | 100
FC(F)(F)Oc1cccc(-c2cnc3ccc(-c4ccncc4)nn23)c1 | binding | competition with immobilised ligand | 5 µM | 7.8
O=C(c1ccc(Nc2nccc(-c3cc4ccccc4s3)n2)cc1)N1CCC(N2CCCC2)CC1 | binding | competition with immobilised ligand | 1 µM | 13
C[C@@H](c1ccc(-n2cnc3c(N)ncnc32)cc1)N1CCc2nn(C)c(Cc3ccccc3)c2C1=O | binding | competition with immobilised ligand | 0.1 µM | 100
O=C(O)[C@H]1[C@H](Cn2nnc3ccccc3c2=O)CC[C@@H]1C(=O)c1ccc(OCCC2CCOCC2)cc1 | cell-free assay | competition with immobilised ligand | 1 µM | 96
O=C(c1ccc(Nc2ncc(Cl)c(-c3ccc(Cl)s3)n2)cc1)N1CCC(N2CCCC2)CC1 | binding | competition with immobilised ligand | 1 µM | 1.2
CN(CCCC(F)(F)F)c1nccc(-c2cnn3ncccc23)n1 | binding |  | 1 µM | 85
Nc1ncc2c(n1)-c1c([nH]c3ccc(C#CC4CC4)cc13)CCCC2 | binding | competition with immobilised ligand | 1 µM | 100
O=C(Nc1c[nH]nc1C(=O)NC1CCNCC1)c1cc(F)cc(F)c1 | binding | competition with immobilised ligand | 1 µM | 100
CCOC(=O)c1cc2cc(-c3cc(C(=O)NCc4ccc(C(=O)O)cc4)nn3C)ccc2[nH]1 | cell-free assay | competition with immobilised ligand | 0.1 µM | 98
c1cncc(-c2cccc(Nc3nccc(NC4CCCCC4)n3)c2)c1 | binding | competition with immobilised ligand | 10 µM | 19
Cc1nc(N2CC[C@@H](O)C2)ncc1-c1cc(C(F)(F)F)cc2[nH]ncc12 | binding | competition with immobilised ligand | 1 µM | 98
C[C@@H]1CCN(c2nccc(-c3cnn4ncccc34)n2)C1 | binding |  | 1 µM | 87
c1ccc(N2CCN(Cc3nc4ccccc4[nH]3)CC2)nc1 | binding | competition with immobilised ligand | 1 µM | 93
c1cnn2ncc(-c3ccnc(N4CCC45COC5)n3)c2c1 | binding |  | 1 µM | 100
NS(=O)(=O)c1cc(NC(=O)Cc2ccccc2)ccc1Oc1cccc(Cl)c1 | cell-free assay | competition with immobilised ligand | 1 µM | 66
N[C@@H]1CCN(c2nccc(-c3cnn4ncccc34)n2)C1 | binding |  | 1 µM | 83
